The results in this text go back to ChEMBL document CHEMBL4715860 (J Med Chem, 2020).

One may read the Cmax as the peak of the concentration-time curve. One may read the Tmax as the time at which the peak concentration occurs. Broadly, the AUC is concentration integrated over time. Read a low AUC as less exposure. As usually defined, the AUC(0-t) is the area under the concentration-time curve up to a stated or last time point. By CL/F is commonly meant clearance divided by bioavailability, as obtained after extravascular dosing.

Calls of active or inactive are those of the source. The rule behind the calls is not given here.

Data set [1] in a line: Cmax in C57BL/6J mouse brain at 10 mg/kg, po administered as single dose by mass spectrometry based UHPLC analysis. Type of data set: ADME, organism-based. Set-up: route oral, dose 10 mg/kg. The method, boiled down:
(§1)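 Female C57BL/6J mice, one oral dose of 10 mg/kg in 20% Captisol; plasma and brain levels over time, n = 3 per time point (mean).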

The nature of data set [2]: Cmax in C57BL/6J mouse brain at 10 mg/kg, po administered once a day for 4 consecutive days by mass spectrometry based UHPLC analysis. Type of data set: ADME, organism-based. The arrangement: route oral, dose 10 mg/kg, time 4 day. The essentials: (§2)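 Female C57BL/6J mice given 10 mg/kg p.o. in 20% Captisol once daily for 4 consecutive days. Plasma and brain sampled after the final dose on day 4, n = 3 per time point.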

Data set [3] can be described thus: Elimination half life in C57BL/6J mouse brain at 10 mg/kg, po administered once a day for 4 consecutive days by mass spectrometry based UHPLC analysis. The format is ADME, organism-based. As to conditions: time 4 day, read-out: beta t1/2 (converted). The method, boiled down: as §2
Data set [4] can be described thus: Tmax in C57BL/6J mouse brain at 10 mg/kg, po administered once a day for 4 consecutive days by mass spectrometry based UHPLC analysis. The format is ADME, organism-based. The following applies: time 4 day. The essentials: (§3)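 Female C57BL/6J mice dosed orally at 10 mg/kg in 20% Captisol, either once or once daily for 4 days with sampling after the last dose on day 4. Plasma and brain concentrations followed over time. Tmax taken from at least 3 time points.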

The nature of data set [5]: Elimination half life in C57BL/6J mouse plasma at 10 mg/kg, po administered as single dose by mass spectrometry based UHPLC analysis. As to conditions: read-out: beta t1/2 (converted). The format is ADME, organism-based. The method, boiled down: as §1
The nature of data set [6]: AUC (0 to 8 hrs) in C57BL/6J mouse plasma at 10 mg/kg, po administered once a day for 4 consecutive days by mass spectrometry based UHPLC analysis. The arrangement: route oral, time 4 day, dose 10 mg/kg. Type of data set: ADME, organism-based. The method, boiled down:
as §2

A short description of data set [7]: Elimination half life in C57BL/6J mouse plasma at 10 mg/kg, po administered once a day for 4 consecutive days by mass spectrometry based UHPLC analysis. The format is ADME, organism-based. As to conditions: time 4 day, read-out: beta t1/2 (converted). The essentials:
as §2

Data set [8] concerns Mus musculus. Briefly: In vivo inhibition of PI3Kalpha C57BL/6J mouse assessed as increase in plasma insulin concentration at 10 mg/kg, po measured after 8 hrs by ELISA. The format is functional, organism-based. Background: ELISA stands for enzyme-linked immunosorbent assay.
The nature of data set [9]: Tmax in C57BL/6J mouse brain at 10 mg/kg, po administered as single dose by mass spectrometry based UHPLC analysis. Type of data set: ADME, organism-based. The essentials:
as §3

Data set [10] in a line: AUC (0 to 8 hrs) in C57BL/6J mouse plasma at 10 mg/kg, po administered as single dose by mass spectrometry based UHPLC analysis. Type of data set: ADME, organism-based. Set-up: time < 8 hr, route oral, dose 10 mg/kg. The essentials:
as §1

The nature of data set [11]: Cmax in C57BL/6J mouse plasma at 10 mg/kg, po administered as single dose by mass spectrometry based UHPLC analysis. The format is ADME, organism-based. Set-up: route oral, dose 10 mg/kg. The essentials: as §1
A short description of data set [12]: Tmax in C57BL/6J mouse plasma at 10 mg/kg, po administered once a day for 4 consecutive days by mass spectrometry based UHPLC analysis. The format is ADME, organism-based. The following applies: time 4 day. The essentials: as §3
Data set [13] in a line: Tmax in C57BL/6J mouse plasma at 10 mg/kg, po administered as single dose by mass spectrometry based UHPLC analysis. Type of data set: ADME, organism-based. The essentials: as §3
A short description of data set [14]: Toxicity in Tsc1-GFAP knockout Balb/c mouse assessed as change in body weight at 10 mg/kg, po. The format is organism-based. As to conditions: in vivo. The essentials: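 Tsc1GFAPCKO mice dosed orally from P21 at 10, 25, 50 mg/kg or 50 mg/kg bid. Body weight tracked during the survival study; mean ± SEM.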
The nature of data set [15]: AUC (0 to 8 hrs) in C57BL/6J mouse brain at 10 mg/kg, po administered once a day for 4 consecutive days by mass spectrometry based UHPLC analysis. The format is ADME, organism-based. The arrangement: route oral, time 4 day, dose 10 mg/kg. The method, boiled down:
as §2

Data set [16] has as its system Mus musculus. As to the kind of experiment: In vivo inhibition of PI3Kalpha in C57BL/6J mouse assessed as increase in plasma glucose concentration at 10 mg/kg, po measured after 8 hrs by glucoseoxidase-peroxide coupled colorimetric assay. The format is functional, organism-based.
The test system of data set [17] is Mus musculus. Briefly: Protection against Tsc1-GFAP knockout induced mortality in Balb/c mouse assessed as increase in survival rate at 10 mg/kg, po administered as single dose. Type of data set: functional, organism-based.
Data set [18] in a line: AUC (0 to 8 hrs) in C57BL/6J mouse brain at 10 mg/kg, po administered as single dose by mass spectrometry based UHPLC analysis. The arrangement: time < 8 hr, route oral, dose 10 mg/kg. The format is ADME, organism-based. The essentials:
as §1

The test system of data set [19] is Mus musculus. As to the kind of experiment: In vivo inhibition of mTORC1 signalling in C57BL/6J mouse assessed as reduction in RPS6 phosphorylation at S235/236 residue in cortex at 10 mg/kg, po incubated for 30 mins by Western blot analysis. Type of data set: functional, organism-based. A general note: A western blot detects proteins with antibodies after separation by electrophoresis.

The nature of data set [20]: Clearance in C57BL/6J mouse plasma at 10 mg/kg, po administered as single dose by mass spectrometry based UHPLC analysis. Type of data set: ADME, organism-based. The essentials: as §1
Data set [21] in a line: Cmax in C57BL/6J mouse plasma at 10 mg/kg, po administered once a day for 4 consecutive days by mass spectrometry based UHPLC analysis. Type of data set: ADME, organism-based. Set-up: route oral, dose 10 mg/kg, time 4 day. The method, boiled down: as §2
Data set [22] is described as follows: Clearance in C57BL/6J mouse plasma at 10 mg/kg, po administered once a day for 4 consecutive days by mass spectrometry based UHPLC analysis. Type of data set: ADME, organism-based. As to conditions: time 4 day. The method, boiled down:
as §2

Data set [23] can be described thus: Metabolic stability in Beagle dog hepatocytes assessed as parent compound remaining at 5 uM incubated for 3 hrs by LC-MS analysis. The format is ADME, cell-based, Canis lupus familiaris, Hepatocyte. As to conditions: read-out: Stabilty. The essentials: (§4)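 Cryopreserved primary hepatocytes in suspension (CD-1 mouse, Sprague-Dawley rat, Beagle dog, human). Compound diluted from 10 mM DMSO stock to 5 μM final. Sampled at 0, 15, 60, 90 and 180 min, protein precipitated with ACN plus internal standard, supernatant analysed by LC−MS. Run in duplicate. 7-ethoxycoumarin as positive control. Hepatocyte-free medium incubations as negative control.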

Data set [24] can be described thus: Toxicity in po dosed Balb/c nude mouse administered once daily for 14 days measured for 7 days starting from post last dose. The following applies: in vivo, time 21 day. Type of data set: organism-based. The essentials: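 Nontumor-bearing female BALB/c nude mice dosed p.o. once daily for 14 days at 100, 150 or 200 mg/kg (n = 3 each), with vehicle of 20% Captisol in water (n = 1). Body weight change followed, with animals evaluated for 7 days after dosing to set the maximum tolerated dose.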

Data set [25] has as its system Mus musculus. As to the kind of experiment: Protection against Tsc1-GFAP knockout induced mortality in Balb/c mouse assessed as increase in survival rate administered orally twice a day measured post last dose. Type of data set: functional, organism-based. The method, boiled down:
(§5)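 Tsc1GFAPCKO mice (Tsc1 conditionally inactivated mainly in glia). Oral dosing from P21 at 10, 25, 50 mg/kg qd or 50 mg/kg bid, n = 7–10 per group. Controls were vehicle and a comparator at 10 mg/kg. Body weight tracked. Survival followed from P21 to death or censoring at P90, compared by log-rank test.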

The nature of data set [26]: Metabolic stability in human hepatocytes assessed as parent compound remaining at 5 uM incubated for 3 hrs by LC-MS analysis. The format is ADME, cell-based, Hepatocyte. As to conditions: read-out: Stabilty. The essentials: as §4
Data set [27] deals with Mus musculus. As to the kind of experiment: Protection against Tsc1-GFAP knockout induced mortality in Balb/c mouse assessed as increase in survival rate at 100 mg/kg, po administered as single dose. Type of data set: functional, organism-based.
The nature of data set [28]: Toxicity in Tsc1-GFAP knockout Balb/c mouse assessed as survival rate administered orally once a day measured post last dose. As to conditions: in vivo, po, dose 50-100 mg/kg. The method, boiled down: as §5
A short description of data set [29]: Metabolic stability in Sprague-Dawley rat hepatocytes assessed as parent compound remaining at 5 uM incubated for 3 hrs by LC-MS analysis. The following applies: read-out: Stabilty. Type of data set: ADME, cell-based, Hepatocyte. The method, boiled down: as §4
A short description of data set [30]: Metabolic stability in CD1 mouse hepatocytes assessed as parent compound remaining at 5 uM incubated for 3 hrs by LC-MS analysis. Type of data set: ADME, cell-based, Hepatocyte. The following applies: read-out: Stabilty. The method, boiled down:
as §4

Data set [31] is described as follows: Toxicity in Tsc1-GFAP knockout Balb/c mouse assessed as change in body weight at 50 to 100 mg/kg, po. Type of data set: organism-based. As to conditions: in vivo, dose 50-100 mg/kg.

As for `CO[C@H]1C[C@@H]2CC[C@@H](C)[C@@](O)(O2)C(=O)C(=O)N2CCCC[C@H]2C(=O)O[C@H]([C@H](C)C[C@@H]2CC[C@@H](OCCO)[C@H](OC)C2)CC(=O)[C@H](C)/C=C(\C)[C@@H](O)[C@@H](OC)C(=O)[C@H](C)C[C@H](C)/C=C/C=C/C=C/1C` [EVEROLIMUS], the Cmax in [1] was determined as 57 ng/mL; in data set [2] it was 43 ng/mL; in [11], 3460 ng/mL; in [21], 3940 ng/mL. In addition, the half-life in data set [3] was 15.8 h; in [5], 6.5 h; in data set [7], 5.7 h. The Tmax in [4] is 4 h; in data set [9], 24 h; in [12], 2 h; in [13], 0.5 h. The AUC at 96 h in data set [6] turned out to be 42300 ng·h/mL; in data set [15] it was 640 ng·h/mL. For the same compound, the inhibition result in [8], in [16] and in data set [19] was “inactive” throughout. In addition, the AUC(0-t) at 8 h came to 33600 ng·h/mL in data set [10] and 804 ng·h/mL in [18]. The Activity result in [14] is reported as “Non-Toxic”. The result in data set [17] was Active. For the same compound, the figures for the CL/F in data set [20] and in [22] were 4.6 mL/min/kg and 3.75 mL/min/kg, respectively.

Regarding `Nc1cc(C(F)F)c(-c2nc(N3C4CCC3COC4)nc(N3C4CCC3COC4)n2)cn1`, the remaining at 3 h, 5 µM in data set [23] is greater than 59.9%; in data set [26] it was 27.8%; in data set [29] it was greater than 59.9%; in [30] it was greater than 59.9%. In data set [24], the MTD at 504 h was determined as 150 mg/kg. The Activity result in [25] was “Dose-dependent effect”; in data set [28] it was “Dose-dependent effect”; in [31], “Non-Toxic”. Besides, the outcome in data set [27] was Active.
